NALP1 inh: NALP1 inhibition; inhibition, % at 10 µM; S. cerevisiae NALP1/ASC/caspase-1 growth, X-gal OD620, 72 h; 0.61% of 280,000 active; in the data active means inhibition mostly above about 24%, no sharp cut-off; inactive means mostly below about 32%
DNA FID counter: fluorescent intercalator displacement, NS3 helicase counter-screen | DNA fluorescent intercalator displacement, fluorescence | inhibition, % at 7.9 µM | 0.17% of 290,000 active; in the data active means inhibition above about 37%;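 further: higher means more ethidium bromide displaced from hairpin DNA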
IMP-1 inhibitor: inhibitors of Pseudomonas aeruginosa IMP-1 metallo-beta-lactamase; purified IMP-1, nitrocefin hydrolysis, epi-absorbance fluorescence; 0.45% of 290,000 active; inhibition, % at 5.6 µM;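 active means inhibition above the mean plus 3 SD of all compounds in the same screening run, cut at about 4.5% in these data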
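assay system = purified recombinant IMP-1 metallo-beta-lactamase enzyme | schedule = 15 min preincubation plus 25 min reaction at 25 °C | signal = Epi-absorbance fluorescence, 480 nm excitation, 530 nm emission | read-out basis = percent inhibition from optical density relative to buffer-blank wells | controls = IMP-1 with DMSO as 0%, enzyme-free DMSO as 100%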
SUMO Mot1 rescue: blocks SUMOylation pathway, rescuing yeast Mot1-301 growth; AID 2716; S. cerevisiae Mot1-301 growth rescue, ATP luminescence, 38.5C; percent above DMSO median, 100 means doubled; growth rescue, % at 18.8 µM; 1% of 320,000 active;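 active means every valid replicate shows activation above 250% relative to neutral control wells; inactive means the rest, any valid replicate at or below 250%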
UBC9 SUMO inh: blocks human SUMOylation mediated by UBC9; AID 2006; inhibition, % at 35 µM; 0.36% of 290,000 active; HTRF SUMOylation assay, SAE1/SAE2 + UBC9, in vitro; P63279; in the data active means inhibition above about 50%, passing the limit was not always enough
Target sequence (P63279 whole entry, looked up): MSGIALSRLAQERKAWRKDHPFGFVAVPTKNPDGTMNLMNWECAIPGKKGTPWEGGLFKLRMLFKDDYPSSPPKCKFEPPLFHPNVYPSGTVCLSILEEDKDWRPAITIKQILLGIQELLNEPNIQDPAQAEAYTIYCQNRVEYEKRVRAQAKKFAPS
VIM-2 inhibitor: inhibitors of Pseudomonas aeruginosa VIM-2 metallo-beta-lactamase; purified VIM-2, nitrocefin hydrolysis, epi-absorbance fluorescence; inhibition, % at 5.6 µM; 0.89% of 290,000 active;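 active means inhibition above the mean of all tested compounds plus 3 SD, cutoff set per screening run, cut at about 7.5% in these data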;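 further: red hydrolysis product quenches plate fluorescence so inhibitors raise well fluorescence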
Mot1 SUMO dose: yeast SUMO pathway inhibition in dose response; growth activity, percent, % at 42 µM; 2,300 tested, under 10 active; shares compounds with SUMO Mot1 rescue; AID 493004; S. cerevisiae Mot1-301 galactose growth, ATP luminescence, 24 h; -100 = growth of slx-deleted rescue strain;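 active means Signal drops as the depositor expects, and the fitted half-maximal dose is no more than ten times the top valid tested dose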;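 further: more negative values mean stronger growth rescue toward the control strain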
Large screens that a line does not name were inactive (follow-up assays come after a bar, where shown). Rows were chosen to be rich in hits. Some 2.9% of all compounds tested hit in one or more screens of this group.

COc1ccc([N+](=O)[O-])cc1NC(=O)c1ccc(Br)s1	none
O=C(c1ccccc1)c1ccc(OCCCCN2CCCCC2)cc1	none
CC(C)NC(=O)C1CCN(C2CCN(C(=O)c3ccc4cccc(F)c4n3)CC2)CC1	none
COc1ccc(N2C(=O)CSC2c2ccc([N+](=O)[O-])cc2)cc1 (centres undefined)	SUMO Mot1 rescue 580.5 | Mot1 SUMO dose inactive
CCOC(=O)C1CCN(CC(O)COc2ccc(C(C)(C)C)cc2)CC1 (centres undefined)	SUMO Mot1 rescue 376.4 | Mot1 SUMO dose inactive
CCC(=O)N1CC2(CC(c3cccc(NC(=O)CC(c4ccccc4)c4ccccc4)c3)=NO2)C[C@H]1C(N)=O (some centres undefined)	none (no result: NALP1 inh, DNA FID counter, IMP-1 inhibitor, VIM-2 inhibitor)
COc1ccc(N(C(=O)c2ccco2)C(C(=O)NC2CCCCC2)c2ccccc2)cc1 (centres undefined)	SUMO Mot1 rescue 693.6 (no result: NALP1 inh, UBC9 SUMO inh) | Mot1 SUMO dose inactive
COc1ccc(NC(=O)CS(=O)(=O)c2cccc(Cl)c2)cc1	none
Cc1ccc(C2=NN(CC(=O)NCc3cccs3)C(=O)CC2)cc1	SUMO Mot1 rescue 399 | Mot1 SUMO dose inactive
COc1ccccc1NC(=O)/C(=C\c1cccnc1)NC(=O)c1ccccc1	none
S=c1[nH]ccn1-c1cccc(Cl)c1	SUMO Mot1 rescue 479.0 | Mot1 SUMO dose inactive
O=C1Nc2ccc(S(=O)(=O)NCc3ccccn3)c3cccc1c23	none (no result: SUMO Mot1 rescue)
CS(=O)(=O)N1CCCC(C(=O)NCc2ccco2)C1 (centres undefined)	SUMO Mot1 rescue 384.5 | Mot1 SUMO dose inactive
O=C(CN1CCN(Cc2ccc(Cl)cc2)CC1)N/N=C/c1ccncc1	SUMO Mot1 rescue 373.6 | Mot1 SUMO dose inactive
O=C(N/N=C/c1ccc(Cl)s1)c1ccccc1[N+](=O)[O-]	SUMO Mot1 rescue 805.0 | Mot1 SUMO dose inactive
O=C(/C=C/c1ccc(Br)o1)NC(c1ccccc1)c1ccccc1	none
CC(=O)Nc1ccc2c(CN3C(=O)NC(C)(c4ccc(C)cc4)C3=O)cc(=O)oc2c1 (centres undefined)	none
COc1cccc(/C=C2\SC(N3CCC(C)CC3)=NC2=O)c1OC	SUMO Mot1 rescue 615 | Mot1 SUMO dose inactive
O=C(NCc1cccnc1)C1CCN(S(=O)(=O)c2cccnc2)CC1	SUMO Mot1 rescue active | Mot1 SUMO dose inactive
Cc1nc(NC(=O)CN2CC(C)OC(C)C2)sc1C(=O)N(C)C (centres undefined)	none
CN(Cc1ccccc1)c1ccc(S(=O)(=O)N2CCC(C(=O)O)CC2)cc1[N+](=O)[O-]	SUMO Mot1 rescue 550 | Mot1 SUMO dose inactive
CCOc1ccc(S(=O)(=O)Nc2ccccc2C(=O)N(C)C2CCN(C)CC2)cc1	none (no result: NALP1 inh, DNA FID counter, IMP-1 inhibitor, UBC9 SUMO inh, VIM-2 inhibitor)
CN(C)S(=O)(=O)Nc1ccc2c(c1)Cc1ccccc1-2	none
N=C1C(c2ccccc2)=C(O)CN1CCO	none
COc1ccc(NC(=O)C2CCOC(C)(C)C2)cc1 (centres undefined)	none
Cc1ccc(C)c(NC(NC(=O)c2ccccn2)C(Cl)(Cl)Cl)c1 (centres undefined)	SUMO Mot1 rescue 981.8 | Mot1 SUMO dose inactive
CCOc1ccc(CNC(=O)CCSCc2ccccc2F)cc1OC	none
CC(=O)Nc1ccc(S(=O)(=O)Nc2ccc3c(c2)C(=O)OC3)cc1	SUMO Mot1 rescue 704 | Mot1 SUMO dose inactive
Cc1ccc(SCc2cc(=O)n3ccsc3n2)c(C)c1	none
CCOc1ccc(N(C(C)C(=O)NC(C)CC)S(C)(=O)=O)cc1 (centres undefined)	SUMO Mot1 rescue 397.3 | Mot1 SUMO dose inactive
COc1ccc(NC(=O)CNC(=O)c2nn(-c3ccc(OC)cc3OC)c(=O)c3ccccc23)c(OC)c1	none
COC(=O)c1ccncc1C(=O)Nc1ccc(Oc2ncc(C(F)(F)F)cc2Cl)cc1	SUMO Mot1 rescue 369.4 | Mot1 SUMO dose inactive
Cc1ccc(C(=O)NCCCNC(=O)c2ccc(Cl)cc2)cn1	none
CCOC(=O)C1=C(N)c2ccccc2CC1C1CCCC1 (centres undefined)	SUMO Mot1 rescue 552.2 | Mot1 SUMO dose inactive
CC1CCN(C(=O)c2ccccc2SCC(=O)NCC2CCCCC2)CC1	none (no result: NALP1 inh, DNA FID counter, IMP-1 inhibitor, UBC9 SUMO inh, VIM-2 inhibitor)
O=C(OCC#CCSc1nnc(-c2ccccc2)o1)c1cc2ccccc2o1	SUMO Mot1 rescue 581.7 | Mot1 SUMO dose inactive
CCNC(=O)NC1c2ccccc2CSc2ccccc21 (centres undefined)	SUMO Mot1 rescue 613.6 (no result: NALP1 inh, DNA FID counter, IMP-1 inhibitor, UBC9 SUMO inh, VIM-2 inhibitor) | Mot1 SUMO dose inactive
CC(C)CN(C(=O)CCC(=O)OC(C)C(=O)Nc1cccc(C#N)c1)c1c(N)n(CC(C)C)c(=O)[nH]c1=O (centres undefined)	none (no result: NALP1 inh, DNA FID counter, IMP-1 inhibitor, UBC9 SUMO inh, VIM-2 inhibitor)
Cc1ccnc(NC(=O)CC(c2ccccc2)c2ccccc2)n1	SUMO Mot1 rescue 432.0 | Mot1 SUMO dose inactive
O=C(COC(=O)/C=C/c1ccc(S(=O)(=O)N2CCOCC2)cc1)NCc1ccc2c(c1)OCO2	none
O=C(Nc1ccccc1)Nc1cccc(C(F)(F)F)c1	none
COc1ccc(S(=O)(=O)N2CCOCC2)cc1NC(=O)CCCOc1ccccc1	none (no result: NALP1 inh, DNA FID counter, IMP-1 inhibitor, UBC9 SUMO inh, VIM-2 inhibitor)
O=C(NCCCn1ccnc1)C(=O)NCC1OCCN1S(=O)(=O)c1ccc(Cl)cc1 (centres undefined)	none
O=C(Nc1ccc([N+](=O)[O-])cn1)C1CC1	SUMO Mot1 rescue 572.7 | Mot1 SUMO dose inactive
O=C(Cc1ccc(Cl)cc1)N/N=C/c1ccncc1	none
CN(C)CCNC(=O)c1onc(CSc2ccc(F)c(F)c2)c1C(=O)NCCN(C)C	SUMO Mot1 rescue 578.2 (no result: DNA FID counter, IMP-1 inhibitor, VIM-2 inhibitor) | Mot1 SUMO dose inactive
COc1ccc(NC(=O)CN(C)C(=O)CNC(=O)c2ccc(C)s2)cc1	none (no result: NALP1 inh, DNA FID counter, IMP-1 inhibitor, UBC9 SUMO inh, VIM-2 inhibitor)
CCn1c(SCC(=O)NC2CCCCC2)nnc1C(C)NC(=O)c1ccccc1F (centres undefined)	SUMO Mot1 rescue active | Mot1 SUMO dose inactive
CC1CCCC(N2C(=O)NC(NC(=O)c3ccco3)(C(F)(F)F)C2=O)C1C (centres undefined)	SUMO Mot1 rescue 510 | Mot1 SUMO dose inactive
COc1cc(C(C)=O)ccc1OCC(=O)NCC1(N2CCCCC2)CCCCC1	none
COc1ccc(N2CCN(C(=O)Cn3nnc(-c4ccc(OC)c(OC)c4)n3)CC2)cc1	SUMO Mot1 rescue 385.1 | Mot1 SUMO dose inactive
Cc1cccc(OCCN2CSC(=S)N(C)C2)c1	SUMO Mot1 rescue 371.5 | Mot1 SUMO dose inactive
COc1ccc(/C=C2\SC(c3ccc(C)cc3)=NC2=O)cc1OC	none
Cc1cc(Nc2ccccc2F)n2nc(C)nc2n1	none
O=C1CC(N(CCc2ccccc2)C(=S)Nc2ccccc2)C(=O)N1c1ccc(F)cc1 (centres undefined)	SUMO Mot1 rescue 699.6 | Mot1 SUMO dose inactive
C=CCSC1=C(C#N)C(c2ccc(C(C)C)cc2)CC(=O)N1 (centres undefined)	SUMO Mot1 rescue 404.5 | Mot1 SUMO dose inactive
CCCCn1c(SCC(=O)Nc2cc(C)on2)nnc1-c1ccco1	SUMO Mot1 rescue 527.0 | Mot1 SUMO dose inactive
OCCc1c[nH]c2cc(F)ccc12	SUMO Mot1 rescue 566 | Mot1 SUMO dose inactive
C[C@H](CO)N1C[C@H](C)[C@@H](CN(C)Cc2ccccc2)Oc2ccc(NC(=O)CCCCCC(=O)Nc3ccccc3N)cc2C1=O	none (no result: NALP1 inh, DNA FID counter, IMP-1 inhibitor, UBC9 SUMO inh, VIM-2 inhibitor)
